Assay results: ChEMBL document CHEMBL4689842, “EUbOPEN Chemogenomics Library wave 1” (2021)
Several values for one entry are separate records, joined by “and”; a condition that tells them apart may be missing. Equal values may be shown once.

Tested on: Fibroblast
Test: Multiplex assay against human fibroblast
Assay type: toxicity, cell-based
Conditions: 10 µM, compound concentration 10 uM
Outline: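 On a CQ1 microscope at 37°C and 5% CO2, live cells were imaged after compound addition. They had been stained at seeding with Hoechst33342, BioTracker Green Microtubule Cytoskeleton Dye, MitoTracker Red and Annexin V Alexa Fluor 680. CellPathfinder machine-learning gating assigned cells to Hoechst high-intensity objects or normal cells, normal cells to healthy, pyknosed or fragmented nuclei, and pyknosed cells to mitotic or apoptotic. Tubulin, mitochondrial-mass and membrane-permeability phenotypes are per cents of healthy-nucleus cells.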

## CCOCCn1cc(C(=O)Nc2ccc(-n3nc(-c4cccnc4)cc3C(F)(F)F)cn2)ccc1=O [BI 1935]
12 h, replicate 1
  Population Apoptotic (%): 85% and 52% and 61%
  Population Fragmented Nuclei (%): 25% and 26% and 24%
  Population Healthy Nuclei (%): 45% and 60% and 58%
  Population Hoechst High Intensity Objects (%): 20% and 11% and 13%
  Population Membrane Permeable-Phenotype (%): 9% and 15% and 6%
  Population Normal (%): 79% and 88% and 86%
  Population Pyknosed Nuclei (%): 29% and 13% and 17%
12 h, replicate 2
  Population Apoptotic (%): 100% and 42% and 47%
  Population Membrane Permeable-Phenotype (%): 23% and 14% and 8%
  Population Normal (%): 62% and 60% and 92%
  Population Tubulin-Different-Phenotype (%): 23% and 57% and 64%
  Total Cell Count: 78 and 61 and 79
24 h, replicate 1
  Population Apoptotic (%): 60% and 72% and 64%
  Population Fragmented Nuclei (%): 35% and 25% and 24%
  Population Healthy Nuclei (%): 50% and 61% and 62%
  Population Hoechst High Intensity Objects (%): 21% and 14% and 16%
  Population Membrane Permeable-Phenotype (%): 8% and 4%
  Population Mitotic Cells (%): 40% and 27% and 36%
  Population Normal (%): 78% and 85% and 83%
  Population Pyknosed Nuclei (%): 14% and 13% and 12%
24 h, replicate 2
  Population Apoptotic (%): 33% and 28% and 40%
  Population Healthy Nuclei (%): 44% and 25% and 66%
  Population Mitotic Cells (%): 66% and 71% and 60%
  Population Normal (%): 60% and 91%
  Population Tubulin-Different-Phenotype (%): 20% and 55% and 44%
  Total Cell Count: 74 and 58 and 92
48 h, replicate 1
  Population Apoptotic (%): 55%
  Population Fragmented Nuclei (%): 44%
  Population Healthy Nuclei (%): 42%
  Population Hoechst High Intensity Objects (%): 22%
  Population Membrane Permeable-Phenotype (%): 0%
  Population Mitochondria Different-Phenotype (%): 40%
  Population Mitotic Cells (%): 44%
  Population Normal (%): 77%
  Population Pyknosed Nuclei (%): 12%
  Population Tubulin-Different-Phenotype (%): 86%
  Total Cell Count: 90
48 h, replicate 2
  Population Apoptotic (%): 0%
  Population Fragmented Nuclei (%): 28%
  Population Healthy Nuclei (%): 71%
  Population Hoechst High Intensity Objects (%): 9%
  Population Membrane Permeable-Phenotype (%): 11%
  Population Mitochondria Different-Phenotype (%): 3%
  Population Mitotic Cells (%): 0%
  Population Normal (%): 90%
  Population Pyknosed Nuclei (%): 0%
  Population Tubulin-Different-Phenotype (%): 70%
  Total Cell Count: 42
